# A selection: hits, their analogues and other compounds. The true share with any hit is near 1.8%.
# HTRA1 inhibitor: HTRA1 serine protease inhibitors, primary screen, biochemical, fluorescence polarization, HTS. inhibition, % at 5.96 µM. recombinant HTRA1, FP-rhodamine activity-based probe. actives 0.5% (n = 340,000); in the data active = inhibition above about 36%;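 note: 0% = enzyme with DMSO and 100% = wells lacking enzyme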
# ABHD4 inh: ABHD4 inhibitors, primary screen, biochemical, fluorescence polarization, mouse; purified mABHD4, FP-Rh probe fluorescence polarization; inhibition, % at 8.92 µM; actives 0.54% (n = 370,000);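 active = inhibition exceeding the mean over every tested compound plus 3 SD, cut at about 30% in these data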;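 note: 0% = plate median of compound wells and 100% = S159A mutant with DMSO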
# Target sequence (Q8VD66 whole entry, looked up): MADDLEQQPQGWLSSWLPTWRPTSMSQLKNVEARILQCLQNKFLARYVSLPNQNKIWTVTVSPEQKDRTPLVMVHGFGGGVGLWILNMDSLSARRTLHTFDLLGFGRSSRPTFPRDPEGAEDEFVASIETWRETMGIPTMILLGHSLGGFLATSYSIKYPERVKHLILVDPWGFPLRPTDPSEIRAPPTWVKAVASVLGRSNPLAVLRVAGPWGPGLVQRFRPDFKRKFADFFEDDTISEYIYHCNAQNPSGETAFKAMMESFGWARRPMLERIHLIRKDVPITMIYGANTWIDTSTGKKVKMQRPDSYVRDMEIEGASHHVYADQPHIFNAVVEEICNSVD
#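 Test system: mABHD4 protein; Read-out basis: % inhibition; Incubation: 45 min + 60 min at 25 °C; Repeats: single replicate; Technique: fluorescence polarization with parallel and perpendicular emission, 525/598 nm; Compound: 8.92 µM, single dose; Benchmarks: full inhibition S159A mutant plus DMSO, zero as sample-well median.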
# SIAE primary: human SIAE inhibitors, primary screen, biochemical, fluorescence polarization, FP-Rh probe, 1536-well HTS; Sialate O-acetylesterase (Homo sapiens), Q9HAT2; inhibition, % at 9.66 µM; SIAE FP-Rh probe binding; actives 0.69% (n = 370,000);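 active = inhibition above a cutoff: mean of compounds within the control limits plus 3 SD of those, cut at about 17% in these data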;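 note: 0% = plate median of compound wells and 100% = probe without SIAE protein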
# DDE Tn6 FP inh: inhibitors of Tn6 peptide binding to fibrin DD(E), primary screen, biochemical, fluorescence polarization, human fibrin, Tn6 probe | Fibrinogen beta chain (Homo sapiens), P02675 | Fibrin DD(E) TRITC-Tn6 fluorescence polarization displacement | inhibition, % at 8.3 µM | actives 0.21% (n = 370,000) | AID 720509, 2013;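 active = inhibition above a per-campaign cutoff: mean of compounds within control limits plus 3 SD, cut at about 15% in these data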;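 note: 0% = median of all compound wells on the plate and 100% = blocking peptide control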
# Tn7 DDE FP: inhibitors of Tn7 peptide binding to fibrin DD(E), primary screen, biochemical, fluorescence polarization, human fibrin, Tn7 probe; FP displacement of FITC-Tn7 peptide from fibrin DD(E); 0% = median of compound wells per plate; inhibition, % at 8.3 µM; Fibrinogen beta chain (Homo sapiens), P02675; actives 0.13% (n = 370,000);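 active = inhibition above the mean of compounds falling within the control limits plus 3 SD of them, cut at about 14% in these data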;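 note: 0% = plate median of compound wells and 100% = 10 µM Aha-Tn7 peptide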
#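 Test system – human fibrin DD(E) · Times – 10 min preincubation, 3 h with tracer, room temperature · Detection – fluorescence polarization of the labelled Tn7 tracer · Measure – percent inhibition normalized to high-control wells · Benchmarks – high control wells with 10 µM unlabelled Aha-Tn7 peptide (full inhibition) · Repeats – singlicate testing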
# TCR CD3 inh: inhibitors of human TCR-CD3 interaction, primary screen, biochemical, fluorescence, TAMRA-labeled TCR probe. T-cell receptor (TCR). inhibition, % at 9.4 µM. actives 0.37% (n = 360,000);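 note: recombinant mutant TCR 2C K166C tagged with TAMRA read by polarization; 0% = receptor in buffer alone and 100% = receptor with positive control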
# BSA probe FL: compounds interfering with TAMRA-BSA probe, counter-screen for TCR-CD3 interaction inhibitor project, biochemical, fluorescence, TAMRA-labeled BSA | shares compounds with TCR CD3 inh | TAMRA-labeled BSA probe fluorescence counterscreen | inhibition, % at 9.4 µM | actives 10% (n = 1,200); in the data active = inhibition above about 23%;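 note: 0% = buffer low control and 100% = reference high control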
# TCR-CD3 inh conf: TCR-CD3 interaction inhibitors, retest, confirmation, biochemical, fluorescence, TAMRA-labeled TCR probe; shares compounds with TCR CD3 inh; TAMRA-labeled TCR probe fluorescence binding assay; inhibition, % at 9.4 µM; actives 48% (n = 1,200)
# DDE Tn6 FP ctr: DD(E)-Tn6 binding inhibition, counter-screen; inhibition, % at 8.3 µM; actives 2% (n = 680); Fibrin DD(E), TRITC-Tn6 fluorescence polarization displacement; 0% = median of compound wells, not DMSO; shares compounds with DDE Tn6 FP inh;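 active = inhibition above the mean of test compounds lying between the control limits plus 3 SD of those, cut at about 14% in these data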;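 note: 0% = median of compound wells and 100% = wells with Aha-Tn7 blocking peptide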
# DDE Tn6 confirm: inhibitors of Tn6 peptide binding to fibrin DD(E), confirmation, biochemical, fluorescence polarization, human fibrin, Tn6 probe | actives 10% (n = 680) | shares compounds with DDE Tn6 FP inh | FP displacement of TRITC-Tn6 peptide from DD(E); 0% = per-plate median of test wells | AID 720631, 2013 | inhibition, % at 8.3 µM;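 active = inhibition above the mean of compounds lying within the control limits plus 3 SD, cut at about 16% in these data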;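 note: 100% = high control wells holding a competing inhibitor peptide at 10 µM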
# mABHD4 conf: ABHD4 inhibitors, retest, confirmation, biochemical, fluorescence polarization, mouse. shares compounds with ABHD4 inh. purified mABHD4, FP-Rh probe fluorescence polarization. inhibition, % at 8.92 µM. actives 55% (n = 1,800). AID 720658, 2013;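 active = mean inhibition across replicates above the hit cutoff set in the primary screen, cut at about 30% in these data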;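 note: 0% = wild-type ABHD4 with DMSO and 100% = catalytically dead S159A mutant with DMSO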
# The depositor's hits bear a star; . = not tested or not shown. Cut-off read from the data, not from the text of the source, unless noted: active = inhibition above about 19%; inactive = the rest.
SMILES,HTRA1 inhibitor,ABHD4 inh,SIAE primary,DDE Tn6 FP inh,Tn7 DDE FP,TCR CD3 inh,BSA probe FL,TCR-CD3 inh conf,mABHD4 conf,others
CCn1c(Cc2cccs2)nnc1SCC(=O)c1ccc(Cl)cc1,.,-1,3,3,-8,.,.,.,.,
O=C(Nc1ccccc1)C1CC(=O)N(Cc2ccccc2)C1 (stereo not drawn),-1,-2,-1,0,1,6,.,.,.,
O=C(O)CCCCCn1c(SCC(=O)c2ccc(O)c(O)c2)nc2ccsc2c1=O,9,34*,13,-9,-10,25*,-6,25*,36*,
CN(C)c1ccc(O)c2c1CC1CC3[C@@H](N(C)C)C(=O)C(C(N)=O)=C(O)[C@]3(O)C(=O)C1=C2O (stereo partly drawn),29,77*,25*,-18,-5,46*,-7,27*,44*,
Nc1ccc2nc3c(=O)n(CCc4ccccc4)c(=O)[nH]c3nc2c1,.,40*,15,-1,8,27*,26*,21*,30*,
CN(C)c1ccc(-c2cc(O)c3ncccc3c2)cc1,24,8,14,2,6,5,.,.,.,
Nc1ccn([C@@H]2O[C@H](CNCc3ccc(C#CCCO)cc3)[C@@H](O)[C@H]2O)c(=O)n1,5,4,-3,-7,-5,8,.,.,.,
COc1cc(/C=C2\C(=O)N(c3ccc(NC(C)=O)cc3)N=C2c2ccccc2)ccc1O,7,14,14,-2,7,-11,.,.,.,
Nc1ccc2c3c(cccc13)C(=O)N(c1ccccc1)C2=O,21,38*,10,11,-3,28*,43*,34*,33*,
Oc1ccc(/C=N/NC(=S)Nc2cccnc2)c(O)c1O,36,41*,53*,4,-3,83*,-12,56*,68*,
O=C(N/C(=C/c1cccc(Br)c1)C(=O)N1CCCCC1)c1ccco1,-3,2,-2,-5,-4,-4,.,.,.,
CCOC(=O)N1CCc2cc(OC)c(OC)c3c2c1cc1cc(OC)c(OC)cc13,10,63*,16,2,3,27*,-3,2,69*,
CCc1ccc(/C=C2/SC(=S)N(CCC(=O)Nc3cccnc3)C2=O)cc1,-5,10,-3,0,1,10,.,.,.,

# Screens: PubChem, The Scripps Research Institute Molecular Screening Center
